Bioassay records: PubChem BioAssay, Broad Institute
ERp5 block – blocks human ERp5 reductase activity on insulin | ERp5 insulin aggregation, absorbance 650 nm, 90 min | inhibition, % at 9.99 µM | hit rate 0.05% among 350,000;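 active = mean replicate inhibition above about 25%, with every replicate also reaching it, limit read from the data, passing the limit was not always enough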
Target sequence (Q15084 whole entry, looked up): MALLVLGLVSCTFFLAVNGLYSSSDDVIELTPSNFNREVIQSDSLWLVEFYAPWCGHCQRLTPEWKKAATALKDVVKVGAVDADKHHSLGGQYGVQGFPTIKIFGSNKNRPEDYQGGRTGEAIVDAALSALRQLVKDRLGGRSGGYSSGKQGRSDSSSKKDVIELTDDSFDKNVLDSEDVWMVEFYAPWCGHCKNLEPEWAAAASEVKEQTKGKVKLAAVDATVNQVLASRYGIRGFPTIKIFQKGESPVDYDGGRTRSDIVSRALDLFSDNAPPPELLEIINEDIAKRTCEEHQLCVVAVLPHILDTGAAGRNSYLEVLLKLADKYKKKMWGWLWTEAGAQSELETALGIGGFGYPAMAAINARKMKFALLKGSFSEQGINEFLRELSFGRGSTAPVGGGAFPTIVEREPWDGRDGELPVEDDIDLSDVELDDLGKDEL
PDI inh – PDI (human) enzyme inhibition. inhibition, % at 10 µM. P07237. hit rate 0.052% among 350,000. PDI insulin aggregation turbidity, A650, 90 min. AID 588391;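 active = mean inhibition across replicates of 30% or more, whatever share of single replicates reach that level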
Env fusion inh – inhibitors of HIV Env-mediated cell fusion; HeLa-JRFL Env/CEM21 cell fusion, luciferase; inhibition, % at 12.3 µM; hit rate 1.1% among 360,000;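 active = mean replicate inhibition score of at least 50 and every replicate individually at or above 50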;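 also: 0% = plate neutral controls and 100% = maraviroc near 300 nM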
PvdQ acylase – blocks Pseudomonas aeruginosa PvdQ acylase activity; hit rate 0.063% among 340,000; AID 488965; purified PvdQ acylase, fluorescence plate reader; inhibition, % at 10 µM; in the data active = inhibition above about 30%, passing the limit was not always enough;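 also: 0% = vehicle neutral wells and 100% = reference inhibitor wells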
Ecoli rRNA inh – inhibitors of bacterial rRNA selective over humanized ribosomes | E. coli WT GFP vs humanized-ribosome RFP mutants, fluorescence, 24 h; stronger effect = lower value; DMSO median 0, no signal -100 | GFP signal change (wild-type ribosome), % (test concentration not listed) | hit rate 1.6% among 350,000 | AID 720706;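 active = significant combined selectivity score with lowered wild-type GFP, culture density cut under 30%, mutant RFP and density less affected; inactive = any of these conditions unmet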
FN deposit inh – fibronectin deposition inhibition. inhibition, % at 12.6 µM. AID 743247. hit rate 0.086% among 350,000. AH1F fibroblasts, Alexa488-fibronectin deposition fluorescence, overnight;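 active = mean inhibition across replicates of 30% or more, regardless of how many single replicates reach that level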;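 also: positive control wells lacked labelled fibronectin entirely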
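Material: AH1F fibroblast monolayer depositing Alexa488-labelled fibronectin into matrix | Input: 10000 AH1F cells/well | Medium: DMEM plus 2% serum, read in PBS | Reagent: Alexa488-fibronectin, 24 nM final in well | Compound dosing: One dose per compound, pinned | Schedule: 1 h adhesion, overnight exposure | Measured by: Fluorescence at 485 nm excitation, 525 nm emission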
Active calls of the source: *; ? = inconclusive; / = no result shown; ! = repeats disagree; [ ] = dose if it differs, or a comment. Rows were chosen to be rich in hits. Some 2.2% of all compounds tested hit in one or more screens of this group.

SMILES	ERp5 block	PDI inh	Env fusion inh	PvdQ acylase	Ecoli rRNA inh	FN deposit inh
Cc1cccc[n+]1CC(=O)Nc1ccc([N+](=O)[O-])cc1Cl	/	8.1	-58.2	-5.4	/	3.9
COc1ccc(CN2C[C@H](C)[C@@H](OC)CN(C)C(=O)c3ccc(NC(=O)C4CC4)cc3OC[C@@H]2C)cc1	4.3	/	/	/	1.3	-2.7
CCCN(C)C[C@H]1OCCCC[C@H](C)Oc2ccc(NC(=O)Nc3cccc4ccccc34)cc2C(=O)N([C@@H](C)CO)C[C@H]1C	9.0	/	-8.6[16.7 µM]	/	-5.2	/
CCOc1ccc(C(=O)/C=C/c2cc(OC)c(OC)c(OC)c2)cc1	-2.0	4.2	-6.0	-11.5	-19.5*	7.0
COC(=O)C[C@H]1C[C@H]2c3cc(NC(=O)Nc4ccc(OC)cc4)ccc3O[C@H]2[C@@H](CO)O1	/	/	/	/	-0.1	-2.6
COc1ccc(-c2ccc([C@@H]3[C@@H](CO)N4CCCCN(C(=O)c5ccc6c(c5)OCO6)C[C@@H]34)cc2)cc1	0.6	/	/	/	-31.6	/
CC1(C(=O)NS(=O)(=O)c2ccc(Cl)s2)CCN1C(=O)C1(c2ccccc2)CCCC1 (configuration not stated)	0.3	-4.4	-24.1	/	-31.0*	0.9
Cc1nc(Sc2ccc(Cl)cc2)c(C#N)c(C)c1[N+](=O)[O-]	1.0	-5.9	9.0	-10.3	-20.2*	-8.6
COc1ccc(CCC(C)NCc2ccc(F)cc2)cc1 (configuration not stated)	4.4	8.5	?	-6.4	7.0	8.0
CCC(=O)N(C)C[C@H]1Oc2cc(C3=CCCCC3)ccc2S(=O)(=O)N([C@@H](C)CO)C[C@@H]1C	/	/	4.8[16.7 µM]	/	3.0	/
CCCCCCCn1c2c(c(=N)c3c1CCC3)CCCC2	6.0	-4.5	71.8*	-11.8	-50.2	-3.7
N#Cc1c(N)nc(SCc2ccccn2)c(C#N)c1-c1cccs1	/	2.3	55.9*	4.0	/	10.5
O=C1/C(=C/c2cccs2)SC(=S)N1NS(=O)(=O)c1ccccc1	-2.3	6.9	6.5	-7.1	-26.6*	-1.4
O=C(CCCn1c(=S)[nH]c2ccsc2c1=O)Nc1ccc(F)cc1	-1.0	0.3	13.2	/	-0.1	-0.3
COc1cc(OC)cc(C(=O)OCC(=O)NC2CCCCCC2)c1	-2.5	1.9	/	-19.0	11.7	3.4
CCCC#Cc1ccc2c(c1)O[C@@H](CN(C)C(C)=O)[C@H](C)CN([C@H](C)CO)S2(=O)=O	-10.3	/	-2.4[16.7 µM]	/	-2.8	7.8
O=C(C[C@@H]1CC[C@@H](NC(=O)CN2CCOCC2)[C@H](CO)O1)NC1CCCCC1	-3.5	/	5.3[16.7 µM]	/	4.0	5.4
O=C1C=CC(=O)N1CCCCCCN1C(=O)C=CC1=O	/	/	-14.6	/	/	47.6*
Cc1onc(-c2c(F)cccc2Cl)c1C(=O)c1ccccc1	-0.5	4.6	2.8	6.9	-24.1	-3.3
C[C@@H]1CN([C@H](C)CO)C(=O)c2cc(C#CCN(C)C)cnc2O[C@@H]1CN(C)C(=O)c1cccnc1	-5.6	/	-17.9[16.7 µM]	/	-1.0	2.5
CC(=O)C1=C(c2ccccc2)OC(N)=C(C#N)C1c1ccccc1F (configuration not stated)	0.8	-13.3	0.6	-0.7	-46.6*	-16.9
CCN(CC)S(=O)(=O)c1cc(NC(=O)C(=O)c2c(-c3ccccc3)cc3ccccn23)ccc1C	/	13.5	77.3*	-1.4	/	3.7
Cc1ccc(S(=O)(=O)N2C[C@H]3[C@H]4C(=O)N(C5CCCCC5)C(=O)[C@H]4CC(=O)[C@H]3[C@@H]2c2ccccc2F)cc1	-1.3	/	64.5*	/	7.2	-1.9
CCOC(=O)Cn1c(S(=O)(=O)Cc2cccc(F)c2)nc(-c2ccccc2)c1-c1ccccc1	/	-7.4	87.0*	1.7	/	9.6
CC[C@@]12C(=O)N(c3cccc(Cl)c3)C(=O)N1[C@H](c1ccc(Br)cc1)[C@@H]1C(=O)N(C(C)(C)C)C(=O)[C@@H]12	-0.6	-6.1	83.9*	3.0	6.9	-11.3
SMILES	ERp5 block	PDI inh	Env fusion inh	PvdQ acylase	Ecoli rRNA inh	FN deposit inh
CC=Cc1ccc2n(c1=O)C[C@H]1[C@H](CO)[C@@H](C(=O)OC)N(CCc3ccccc3)[C@@H]21 (mixture of isomers)	-3.1	/	59.9*[16.7 µM]	/	-3.8	/
COc1ccc(C(=O)N/N=C/c2ccc(OC(=O)c3cccs3)cc2)cc1	-0.7	-5.3	/	-5.6	3.8	-6.3
COc1ccc(-c2c[n+](CC(=O)OC3CC(C)CCC3C(C)C)c3n2CCC3)cc1 (configuration not stated)	-5.5	9.5	60.2*	0.7	-48.5	-4.9
O=C(c1cccc(-c2cncc3nccn23)c1)N1CCOCC1	1.8	-6.7	3.2	/	16.2	-4.0
C[C@@H]1CN([C@H](C)CO)C(=O)c2cccc(N(C)C)c2O[C@H]1CN(C)S(=O)(=O)c1ccc(F)cc1	/	/	/	/	-4.9	/
COc1cccc(NC(=O)CN(C)CC(=O)Nc2ccc(Br)cc2)c1	3.0	-5.8	4.6	-16.5	-34.3*	/
C[C@@H]1CN([C@@H](C)CO)C(=O)c2cc(NC(=O)CCCN(C)C)ccc2O[C@H]1CN(C)Cc1ccncc1	/	/	4.9[16.7 µM]	/	3.5	1.2
COc1ccc(S(=O)(=O)N(C)C[C@H]2Oc3c(NC(=O)Nc4ccc(C(F)(F)F)cc4)cccc3C(=O)N([C@@H](C)CO)C[C@H]2C)cc1	-2.7	/	107.7*[16.7 µM]	/	1.9	-5.2
CCOc1ccc2oc(C(=O)N(C)CC(=O)Nc3ccc(OCC)c(OCC)c3)c(C)c2c1	-1.9	-4.3	-0.5	-11.5	-28.2*	2.2
Cc1cc(Br)ccc1Nc1nc(N)nc(N)c1N=O	-11.9	-47.7	56.1*	4.3	38.5	9.7
CCN(C1CCCCC1)S(=O)(=O)c1ccc(S(=O)(=O)NCc2ccncc2)cc1	/	-0.4	80.7*	-8.1	/	3.7
NC(=O)c1sc2nccc(Nc3ccccc3)c2c1N	/	13.6	93.2*	3.7	/	3.5
Cc1cccc2cc(CN(CC3CCCO3)S(=O)(=O)c3ccccc3)c(=O)[nH]c12 (configuration not stated)	-2.6	2.8	7.4	-8.6	-24.3*	-16.6
CCC(=O)N(C)C[C@H]1Oc2ncc(-c3ccccc3C)cc2C(=O)N([C@H](C)CO)C[C@H]1C	-6.5	/	-1.5[16.7 µM]	/	2.0	6.3
COc1cccc(-c2ccc(SCC(=O)c3ccccc3)nn2)c1	1.5	-2.4	-6.2	-11.7	-26.9*	4.4
CC(=O)Nc1ccc(C=NNc2nnc(NN=Cc3ccc(NC(C)=O)cc3)c3ccccc23)cc1	0.0	-6.9	14.8	3.6	-16.3*	-2.9
C[C@H](CO)N1C[C@H](C)[C@H](CN(C)Cc2ccccc2O)OCc2cn(nn2)CCCC1=O	-3.0	/	/	/	2.8	-4.0
Cc1ccc(C(C(=O)NC2CCCCC2)N(C(=O)Cc2c[nH]c3ccccc23)c2ccccc2)o1 (configuration not stated)	/	3.7	111.6*	-3.9	/	2.5
O=C(Nc1cccc(S(=O)(=O)N2CCCCCC2)c1)c1cncc(Br)c1	-1.7	7.2	55.7*	-8.3	-16.0	/
CCOC(=O)c1c(NC(=O)CSc2nnc(CNc3ccc(Cl)cc3)o2)sc(C)c1C	/	-1.6	64.9*	-9.6	/	9.5
COC(=O)c1ccc2[nH]c3cccc(/C(=C/c4ccccc4)c4ccccc4)c3c2c1	2.2	-2.8	31.8	-10.5	9.5	6.9
C[C@H](c1ccccc1)N1C[C@@H](COCc2ccccc2)Oc2cccc(N3CCCCC3)c2S1(=O)=O	4.8	/	58.6*	/	24.0	-3.4
